Measured values: paper PMC12037726 (Nature Communications, 2025)
Values belong to the compound of their own block, whether it stands above or below them.

How the values were obtained:
[1] = tested on: K. pneumoniae ATCC 700603 wt; experiment: Mouse lung infection, CFU in lung at 24 h; type: in vivo; settings: MPN 10 mg/kg i.p.
Procedure, shortened: (§1)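 Nine-week-old female C57BL/6J mice were anaesthetized with ketamine (79 mg/kg) and xylazine (9 mg/kg) i.p. Infected intranasally with 1 × 10^7 CFU in 20 µL PBS from late-exponential cultures. MPN was given at 10 mg/kg i.p. At 24 h mice were killed and the left lung homogenized in PBS. Lung CFU were counted by serial dilution on LB agar and expressed as log CFU per gram.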

K. pneumoniae ∆mfd = experiment: Mouse lung infection, CFU in lung at 24 h, ∆mfd mutant; type: in vivo; settings: NF-NM102 6 mg/kg or MPN 10 mg/kg i.p.
K. pneumoniae ALE = experiment: Mouse lung infection, CFU in lung at 24 h; type: in vivo; settings: MPN 10 mg/kg i.p.
Procedure, shortened: as §1

P. aeruginosa CIP27853 = experiment: Mouse lung infection, CFU in lung at 24 h; type: in vivo; settings: MPN at 10 mg/ml, i.p.
HeLa cells = experiment: Cytotoxicity, CellTiter96 AQueous; type: cell-based, human; settings: 1 h; MPN 10 and 100 µM, NM102 10 and 300 µM, NM102 nanoformulation 1.29 and 5.16 mM
Procedure, shortened: (§2)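 Cells grown in DMEM with 10% heat-inactivated FBS, 1 U/mL penicillin and 1 µg/mL streptomycin (37 °C, 5% CO2). At 70% confluency, trypsinised and seeded at 4 × 10^4 cells/well, then incubated overnight. Switched to antibiotic-free DMEM 2 h before assay. Exposed 1 h in HBSS with 10% DMSO or empty-nanoformulation controls. MTS reagent added for 1 h, A490 read. Reagent and compound backgrounds subtracted; normalised to untreated cells.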

Vero cells = experiment: Cytotoxicity, CellTiter96 AQueous; type: cell-based, monkey; settings: 1 h; MPN 10 and 100 µM, NM102 10 and 300 µM, NM102 nanoformulation 1.29 and 5.16 mM
Procedure, shortened: as §2

Mfd = target: T1, Mfd (Escherichia coli, UniProt P30958); experiment: Isothermal titration calorimetry; type: binding, E. coli; settings: ITC, 25 °C; no inhibitor
T1 sequence (P30958 1-1148): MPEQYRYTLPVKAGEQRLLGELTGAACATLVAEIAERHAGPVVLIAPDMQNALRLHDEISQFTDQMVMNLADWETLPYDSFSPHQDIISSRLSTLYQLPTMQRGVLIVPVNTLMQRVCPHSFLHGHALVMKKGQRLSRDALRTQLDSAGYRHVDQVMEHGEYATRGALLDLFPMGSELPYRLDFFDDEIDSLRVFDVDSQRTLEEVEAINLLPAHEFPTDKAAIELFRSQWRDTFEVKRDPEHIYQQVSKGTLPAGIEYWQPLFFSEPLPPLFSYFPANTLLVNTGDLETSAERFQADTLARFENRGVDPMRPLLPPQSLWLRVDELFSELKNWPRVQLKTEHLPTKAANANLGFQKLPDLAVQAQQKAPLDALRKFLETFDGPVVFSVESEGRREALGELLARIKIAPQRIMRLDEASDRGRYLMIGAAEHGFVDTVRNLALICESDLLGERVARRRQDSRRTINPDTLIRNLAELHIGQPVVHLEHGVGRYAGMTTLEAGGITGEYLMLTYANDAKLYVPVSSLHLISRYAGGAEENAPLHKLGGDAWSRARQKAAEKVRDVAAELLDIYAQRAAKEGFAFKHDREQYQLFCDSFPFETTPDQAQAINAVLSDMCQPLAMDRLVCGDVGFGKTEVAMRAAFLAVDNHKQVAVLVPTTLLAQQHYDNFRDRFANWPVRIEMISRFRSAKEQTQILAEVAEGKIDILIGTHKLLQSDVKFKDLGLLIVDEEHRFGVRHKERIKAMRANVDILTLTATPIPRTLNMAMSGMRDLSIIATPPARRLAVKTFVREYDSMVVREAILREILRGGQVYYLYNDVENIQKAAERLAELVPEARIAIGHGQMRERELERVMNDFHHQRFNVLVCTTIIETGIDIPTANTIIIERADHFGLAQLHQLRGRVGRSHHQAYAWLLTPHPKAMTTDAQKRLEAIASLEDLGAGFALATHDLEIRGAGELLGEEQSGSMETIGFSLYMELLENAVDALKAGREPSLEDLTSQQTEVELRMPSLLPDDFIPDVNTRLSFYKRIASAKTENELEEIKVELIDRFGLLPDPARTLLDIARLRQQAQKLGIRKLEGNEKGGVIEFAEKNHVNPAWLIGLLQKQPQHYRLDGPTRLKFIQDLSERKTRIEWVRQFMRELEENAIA
Procedure, shortened: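 Full-length E. coli Mfd (20 µM) in 0.1 M Tris, 0.2 M NaCl, 4% DMSO, pH 8 at 25 °C. Titrated with 20 injections of 2.5 µL of 200 µM test compound at 300 s intervals. For the competition run, Mfd was preincubated with test compound, then ATP (200 µM) binding was measured. A = Ka/Kapp. Performed in triplicate.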

SMILES: C[C@@H](O)[C@H]1C(=O)N2C(C(=O)O)=C(S[C@@H]3CN[C@H](C(=O)N(C)C)C3)[C@H](C)[C@H]12 [MPN, meropenem]
reduction of the bacterial load [1]: 93%
effect on bacterial burden of the ∆mfd mutant (K. pneumoniae ∆mfd): inhibited
effect on bacterial load in the lung (K. pneumoniae ALE): no significant effect
decrease of bacterial load (P. aeruginosa CIP27853): 26 times
cytotoxicity (HeLa cells): no toxicity
cytotoxicity (Vero cells): induced cytotoxicity

Kd (Mfd): 145 ± 9 µM
SMILES: Nc1ncnc2c1ncn2[C@@H]1O[C@H](COP(=O)(O)OP(=O)(O)OP(=O)(O)O)[C@@H](O)[C@H]1O [ATP]
